The text below walks through data of ChEMBL document CHEMBL2331117 (J Med Chem, 2013).

Data set [1] relates to Mus musculus. Nature of the data set: In vivo inhibition of mTORC1-mediated phosphorylation of 4EBP1 at ([…]) in human MCF7 cells xenografted into athymic nude mouse at 100 mg/kg, po after 24 hrs by Western blotting analysis relative to control. The data set is classed as functional. To be noted: MCF7, 24 h.
Data set [2] has as its system Mus musculus. The data set is described as follows: In vivo inhibition of mTORC1-mediated phosphorylation of pS6 at (serine 240/244) in human MCF7 cells xenografted into athymic nude mouse at 100 mg/kg, po after 32 hrs by Western blotting analysis relative to control. Format: functional. The note with it: MCF7, 32 h. The gist of the method: (§1)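 MCF-7 cells (DMEM, 10% FBS) were implanted subcutaneously at 5 × 10^6 cells in 50% cold HBSS/50% growth-factor-reduced matrigel into the hindflank of 5−8 week old female nude mice. At tumor size 40−150 mg, mice received a single oral dose of 100 mg/kg. Tumor lysates were pooled per group. Phospho-AKT (S473, T308), p70S6K (T389), S6 (S240/244) and 4E-BP1 (T37/46) were measured by Western blot normalized to α-tubulin.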
(In xenograft studies the graft and the host belong to different species.)

The subject of data set [3] is Mus musculus. Nature of the data set: In vivo inhibition of mTORC1-mediated phosphorylation of pS6 at (serine 240/244) in human MCF7 cells xenografted into athymic nude mouse at 100 mg/kg, po after 24 hrs by Western blotting analysis relative to control. Format: functional. To be noted: MCF7, 24 h. The gist of the method: as §1
In data set [4] the test system is Mus musculus. Nature of the data set: In vivo inhibition of mTORC1-mediated phosphorylation of pS6 at (serine 240/244) in human MCF7 cells xenografted into athymic nude mouse at 100 mg/kg, po after 1 hr by Western blotting analysis relative to control. The data set is classed as functional. The note with it: MCF7, 1 h. In a few lines:
as §1

Data set [5] deals with Mus musculus. Nature of the data set: In vivo inhibition of mTORC1-mediated phosphorylation of p70S6K at […] in human MCF7 cells xenografted into athymic nude mouse at 100 mg/kg, po after 24 hrs by Western blotting analysis relative to control. Format: functional. To be noted: MCF7, 24 h. The gist of the method: as §1
For data set [6], the system named is Mus musculus. The data set is described as follows: In vivo inhibition of mTORC1-mediated phosphorylation of p70S6K at […] in human MCF7 cells xenografted into athymic nude mouse at 100 mg/kg, po after 16 hrs by Western blotting analysis relative to control. Format: functional. The note with it: MCF7, 16 h. In a few lines:
as §1

The test system of data set [7] is Mus musculus. The data set is described as follows: In vivo inhibition of mTORC1-mediated phosphorylation of p70S6K at […] in human MCF7 cells xenografted into athymic nude mouse at 100 mg/kg, po after 1 hr by Western blotting analysis relative to control. Format: functional. To be noted: MCF7, 1 h. The gist of the method: as §1
In data set [8] the test system is Mus musculus. The data set is described as follows: In vivo inhibition of mTORC2-mediated phosphorylation of AKT at […] in human MCF7 cells xenografted into athymic nude mouse at 100 mg/kg, po after 24 hrs by Western blotting analysis relative to control. The data set is classed as functional. To be noted: MCF7, 24 h. In a few lines:
as §1

Data set [9] concerns Mus musculus. The data set is described as follows: In vivo inhibition of mTORC2-mediated phosphorylation of AKT at […] in human MCF7 cells xenografted into athymic nude mouse at 100 mg/kg, po after 1 hr by Western blotting analysis relative to control. The data set is classed as functional. The note with it: MCF7, 1 h. The gist of the method:
as §1

For data set [10], the system named is Mus musculus. The data set is described as follows: In vivo inhibition of mTORC2-mediated phosphorylation of AKT at serine 473 in human MCF7 cells xenografted into athymic nude mouse at 100 mg/kg, po after 1 hr by Western blotting analysis relative to control. The data set is classed as functional. The note with it: MCF7, 1 h. The gist of the method: as §1

Data set [11] concerns the target Focal adhesion kinase 1 (Homo sapiens, UniProt Q05397). Nature of the data set: Inhibition of FAK (unknown origin). The gist of the method: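 Part of a 141-protein-kinase selectivity panel run either in house or by an outside contract lab. IC50 is reported as the average of at least two determinations.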
Data set [12] deals with Serine/threonine-protein kinase mTOR (Homo sapiens) (UniProt P42345). The data set is described as follows: Competitive inhibition of mTOR (unknown origin) in presence of ATP.
The nature of data set [13]: Half life in athymic nude mouse at 10 mg/kg, iv. Format: ADME, organism-based. Set-up: dose 10 mg/kg, route intravenous. To be noted: in vivo. The gist of the method: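 Single-dose PK: female athymic nude mice (10 mg/kg), female CD rats and male beagle dogs (3 mg/kg), male cynomolgus monkeys (3 mg/kg), given iv and by oral gavage. Solution in EPW (5% ethanol/45% PEG400/water), with 1:2 HCl (m/m) for mouse, rat and dog and 1:1.5 HCl (m/m) for monkey. Plasma levels followed over 24 h.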

Data set [14] in a line: Tmax in athymic nude mouse at 10 mg/kg, po. The data set is classed as ADME, organism-based. Set-up: dose 10 mg/kg, route oral. The note with it: in vivo.
In data set [15] the test system is Plasma. Nature of the data set: Plasma concentration in athymic mouse plasma xenografted with human MCF7 cells at 100 mg/kg, po after 32 hrs. The data set is classed as ADME, organism-based. Also on record: dose 100 mg/kg, route oral. The note with it: in vivo, BLD = below limit of detection. In a few lines:
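MCF-7 cells (5 × 10^6, in 50% cold HBSS/50% growth-factor-reduced matrigel) were implanted subcutaneously in the hindflank of 5–8 week old female nude mice. At 40–150 mg tumour size, mice received a single oral dose of 100 mg/kg, and plasma was sampled at the listed times after dosing.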

Data set [16] is described as follows: Metabolic stability in monkey liver microsomes after 30 mins. The data set is classed as ADME, Macaca mulatta, Microsome. The note with it: rhesus monkey, read-out: Stability. On the technique in general: Microsomes from liver hold many membrane-bound enzymes, among them those of drug oxidation.
A short description of data set [17]: Plasma protein binding in rat at 5 uM. Format: ADME, cell-free. To be noted: read-out: PPB (converted).
A short description of data set [18]: Apparent permeability across MDCK cells. The note with it: dog. Format: ADME, cell-based, Canis lupus familiaris.
For data set [19], the system named is Mus musculus. The data set is described as follows: In vivo inhibition of mTOR1-mediated phosphorylation of p70S6K at […] in human PC3 cells xenografted into athymic nude mouse at 100 mg/kg, po after 8 hrs by Western blotting analysis relative to control. Format: functional. The note with it: PC-3, 8 h. In a few lines: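 PC-3 cells (3 × 10⁶, passages 10–14, in ice-cold HBSS) were implanted sc in 5–8 week old male nude mice. Tumors of 200–500 mg received a single oral 100 mg/kg dose. Plasma and tumor were collected at 1, 4, 8, 16, 24 and 32 h and homogenized in buffer. Lysates were pooled per group (n = 5), and phospho-proteins were measured by Western blot normalized to α-tubulin.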

The test system of data set [20] is Mus musculus. The data set is described as follows: In vivo inhibition of mTORC2-mediated phosphorylation of AKT at serine 473 in human PC3 cells xenografted into athymic nude mouse at 100 mg/kg, po after 32 hrs by Western blotting analysis relative to control. The data set is classed as functional. The note with it: PC-3, 32 h. The gist of the method: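 PC-3 cells grown in DMEM with 20% FBS were implanted subcutaneously at 3 × 10^6 cells in ice-cold HBSS into the hindflank of 5−8 week old male nude mice. At tumor size 200−500 mg, mice received a single oral dose of 100 mg/kg. Plasma and tumors were collected at 1, 4, 8, 16, 24 and 32 h. Tumor lysates from each group (n = 5) were pooled. Phospho-proteins were quantified by Western blot and normalized to α-tubulin.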

Structures are written as SMILES. Calls of active or inactive are those of the source. The rule behind the calls is not given here.

Focal adhesion kinase 1, sequence (Q05397 whole entry): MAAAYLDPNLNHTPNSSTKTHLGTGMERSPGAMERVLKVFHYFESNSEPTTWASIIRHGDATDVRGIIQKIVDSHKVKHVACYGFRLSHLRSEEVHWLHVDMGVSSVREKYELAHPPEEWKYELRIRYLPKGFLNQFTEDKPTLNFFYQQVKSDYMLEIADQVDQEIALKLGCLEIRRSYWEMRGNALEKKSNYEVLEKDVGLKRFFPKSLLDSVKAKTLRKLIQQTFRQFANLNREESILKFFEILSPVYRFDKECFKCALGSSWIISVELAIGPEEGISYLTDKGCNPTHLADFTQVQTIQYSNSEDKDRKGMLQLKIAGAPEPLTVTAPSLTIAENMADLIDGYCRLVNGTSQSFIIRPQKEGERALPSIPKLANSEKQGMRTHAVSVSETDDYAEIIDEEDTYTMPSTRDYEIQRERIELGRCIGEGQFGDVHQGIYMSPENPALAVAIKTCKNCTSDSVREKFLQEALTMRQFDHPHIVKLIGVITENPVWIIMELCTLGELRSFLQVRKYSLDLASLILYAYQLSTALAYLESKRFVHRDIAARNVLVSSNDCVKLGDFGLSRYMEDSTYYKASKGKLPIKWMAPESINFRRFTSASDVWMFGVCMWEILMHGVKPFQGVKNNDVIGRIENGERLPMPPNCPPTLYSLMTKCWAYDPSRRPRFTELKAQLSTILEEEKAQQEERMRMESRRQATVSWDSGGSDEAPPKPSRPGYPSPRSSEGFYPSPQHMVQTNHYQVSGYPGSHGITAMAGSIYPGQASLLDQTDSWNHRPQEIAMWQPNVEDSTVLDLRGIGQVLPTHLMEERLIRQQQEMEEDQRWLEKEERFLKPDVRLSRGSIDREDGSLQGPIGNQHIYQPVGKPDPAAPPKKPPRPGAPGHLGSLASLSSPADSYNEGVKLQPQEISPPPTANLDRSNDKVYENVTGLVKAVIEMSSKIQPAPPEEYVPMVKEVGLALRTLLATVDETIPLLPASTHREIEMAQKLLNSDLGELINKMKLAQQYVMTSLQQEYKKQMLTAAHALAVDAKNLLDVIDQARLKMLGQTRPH

By inhibition in vivo is commonly meant the change of the read-out against control, counted positive when it falls. As usually defined, the IC50 is the point on the concentration scale where inhibition reaches its midpoint. Usually half-life stands for the time in which the quantity being followed falls by half. As a reminder, the Tmax is the time from dosing to the highest level. The term Papp denotes the rate of passage across a membrane or cell layer, normalised by area and donor concentration. Turning to `Cc1c(C(=O)N2CCOc3ccc(-c4ccc(N)nc4)cc3C2)ccc(S(C)(=O)=O)c1F`, the inhibition in vivo at 100 mg/kg in [1] was -17%; in data set [2] it was -3%; in data set [3], -24%; in data set [4], 96%; in [5], -19%; in data set [6], 41%. Moreover, the inhibition in vivo at 100 mg/kg in [7] is 85%; in data set [8] it was -39%; in data set [9], 6%; in [10], 93%; in data set [19], 92%; in data set [20], 10%. The IC50 in data set [11] was over 3.5 µM. Besides, the inhibition entry in data set [12] is “Active”. For the same compound, the half-life in data set [13] is 81 min. The time of peak concentration (Tmax) in data set [14] is 30 min. Moreover, the Cp result in [15] is recorded as “BLD”. Further, the remaining at 0.5 h in [16] worked out at 65%. The fraction unbound at 5 µM in data set [17] is 0.15. Moreover, in data set [18], the Papp is 151 nm/s.
